{
  "source": "ChEMBL document CHEMBL3745596",
  "about": "“Chlorophenoxy aminoalkyl derivatives as histamine H(3)R ligands and antiseizure agents” (Bioorg Med Chem, 2016)",
  "key": {"[1]": {"system": "Mus musculus", "assay": "Neurotoxicity in CF1 albino mouse assessed as unable to grasp rotarod and death at 100 mg/kg, ip after 0.5 hrs by rotarod test", "format": "toxicity, organism-based", "details": "in vivo", "procedure,_shortened": "(§1)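 Male albino CF-1 mice dosed ip with compound suspended in 0.5% methylcellulose, then placed on a 1-inch knurled plastic rod turning at 6 rpm. A fall three times within 1 min counted as neurotoxicity. Observations were made at 0.5 h and 4 h after dosing. Result given as animals showing toxicity per animals tested, with the kind of toxicity recorded.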"}, "[2]": {"system": "Liver microsome", "assay": "Drug metabolism in human liver microsomes after 2 hrs by UPLC-MS/MS analysis", "format": "ADME", "procedure,_shortened": "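Pooled adult male and female human liver microsomes 1 mg/mL in 0.1 M Tris–HCl pH 7.4 with NADPH regeneration system; started after 5 min preincubation at 37 °C, incubated 2 h at 37 °C, stopped with cold methanol, centrifuged, supernatant analysed by UPLC with ESI tandem quadrupole MS.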"}, "[3]": {"system": "Mus musculus", "assay": "Neurotoxicity in CF1 albino mouse assessed as death at 300 mg/kg, ip after 0.5 hrs by rotarod test", "format": "toxicity, organism-based", "details": "in vivo", "procedure,_shortened": "as §1"}, "[4]": {"system": "Mus musculus", "assay": "Anticonvulsant activity in CF1 albino mouse assessed as protection against subcutaneous pentetrazole-induced seizure at 30 mg/kg, ip after 4 hrs", "format": "functional, organism-based", "procedure,_shortened": "(§2)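 Male CF-1 mice, ip in 0.5% methylcellulose; pentetrazole at CD97 (85 mg/kg) injected subcutaneously in a loose fold of neck skin. Observed 30 min; absence of even a threshold seizure (single clonic spasm lasting at least 5 s) counted as protection. Scored protected/tested, or ED50.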"}, "[5]": {"system": "Mus musculus", "assay": "Neurotoxicity in CF1 albino mouse at 30 mg/kg, ip after 0.5 hrs by rotarod test", "format": "toxicity, organism-based", "details": "in vivo", "procedure,_shortened": "(§3)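 Rotarod neurotoxicity in male albino CF-1 mice dosed ip with compound suspended in 0.5% methylcellulose. Animal placed on a 1 inch diameter knurled plastic rod rotating at 6 rpm. Neurotoxicity scored when the animal falls off three times within 1 min. Readout is number of animals toxic/number tested at the stated time after dosing. TD50 with 95% confidence interval from the quantitative study.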"}, "[6]": {"assay": "Antiproliferative activity against human IMR32 cells assessed as cell viability after 48 hrs by formazan EZ4U dye based assay", "details": "IMR-32, 48 h", "procedure,_shortened": "(§4)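 HEK-293 (1.5 × 10⁴/well) or IMR-32 (2 × 10⁴/well) cells in DMEM with 10% FBS, 37 °C, 5% CO₂, grown 24 h to about 60% confluence; compounds 0.01–250 µM final, DMSO at most 1%, 48 h.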"}, "[7]": {"system": "Rattus norvegicus", "assay": "Anticonvulsant activity in Sprague-Dawley rat assessed as protection against maximal electroshock-induced seizure at 30 mg/kg, po", "format": "functional"}, "[8]": {"system": "Mus musculus", "assay": "Anticonvulsant activity in CF1 albino mouse assessed as protection against maximal electroshock-induced seizure at 30 mg/kg, ip after 0.5 hrs", "format": "functional, organism-based", "procedure,_shortened": "(§5)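 Male CF-1 mice dosed ip as suspension in 0.5% methylcellulose. Corneal electrodes deliver 60 Hz alternating current, 50 mA for […], after a drop of 0.5% tetracaine HCl in 0.9% NaCl per eye. Protection means abolition of hindlimb tonic extension; scored as protected/tested, or ED50 with 95% confidence interval.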"}, "[9]": {"system": "HEK293", "assay": "Antiproliferative activity against human HEK293 cells assessed as cell viability after 48 hrs by formazan EZ4U dye based assay", "details": "HEK293, 48 h", "procedure,_shortened": "as §4"}, "[10]": {"molecular_target": "Cytochrome P450 3A4 (Homo sapiens, UniProt P08684)", "sequence (P08684 whole entry)": "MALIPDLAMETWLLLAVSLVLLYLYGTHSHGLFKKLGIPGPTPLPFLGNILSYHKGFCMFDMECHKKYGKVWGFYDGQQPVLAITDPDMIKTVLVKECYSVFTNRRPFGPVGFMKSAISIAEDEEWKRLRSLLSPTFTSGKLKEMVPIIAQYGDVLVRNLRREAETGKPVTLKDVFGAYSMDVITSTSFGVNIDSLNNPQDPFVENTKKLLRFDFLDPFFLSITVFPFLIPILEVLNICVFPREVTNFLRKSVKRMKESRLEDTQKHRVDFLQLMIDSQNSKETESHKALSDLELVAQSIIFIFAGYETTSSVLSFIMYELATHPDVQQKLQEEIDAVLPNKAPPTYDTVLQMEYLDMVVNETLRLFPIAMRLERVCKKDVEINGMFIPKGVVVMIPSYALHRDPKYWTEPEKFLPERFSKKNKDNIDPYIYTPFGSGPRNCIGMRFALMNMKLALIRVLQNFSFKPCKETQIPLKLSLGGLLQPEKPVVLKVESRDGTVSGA", "assay": "Inhibition of CYP3A4 (unknown origin) up to 10 uM", "format": "ADME"}, "[11]": {"molecular_target": "T1, Histamine H3 receptor (Homo sapiens, UniProt Q9Y5N1)", "T1 sequence (Q9Y5N1 whole entry)": "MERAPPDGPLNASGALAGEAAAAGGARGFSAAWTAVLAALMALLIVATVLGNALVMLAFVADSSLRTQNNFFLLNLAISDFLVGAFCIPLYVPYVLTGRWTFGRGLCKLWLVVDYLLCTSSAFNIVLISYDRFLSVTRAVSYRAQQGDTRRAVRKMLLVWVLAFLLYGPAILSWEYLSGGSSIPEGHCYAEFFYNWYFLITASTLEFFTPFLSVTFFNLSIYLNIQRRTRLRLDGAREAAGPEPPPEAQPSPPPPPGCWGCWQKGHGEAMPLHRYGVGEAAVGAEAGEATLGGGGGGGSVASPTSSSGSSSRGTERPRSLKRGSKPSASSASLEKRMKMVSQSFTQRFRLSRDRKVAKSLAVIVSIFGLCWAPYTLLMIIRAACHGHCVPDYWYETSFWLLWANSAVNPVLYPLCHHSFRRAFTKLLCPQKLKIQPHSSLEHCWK", "assay": "Antagonist activity at human recombinant histamine H3 receptor expressed in HEK293 cells assessed as inhibition of forskolin/(R)(-)-alpha-methylhistamine-induced cAMP accumulation after 1 hr by TR-FRET immunoassay", "format": "functional, cell-based", "procedure,_shortened": "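HEK293 cells stably expressing hH3R, stimulated 30 min at room temperature with (R)(-)-α-methylhistamine (15 nM), forskolin and antagonist (0.1 nM–10 µM range) added together. cAMP read by TR-FRET (Eu-cAMP tracer, ULight anti-cAMP antibody, 1 h), converted via cAMP standard curve to % maximal response. Sigmoidal dose–response fit; mean of three experiments, each in triplicate.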"}, "[12]": {"system": "Mus musculus", "assay": "Anticonvulsant activity in CF1 albino mouse assessed as protection against subcutaneous pentetrazole-induced seizure at 30 mg/kg, ip after 0.5 hrs", "format": "functional, organism-based", "procedure,_shortened": "as §2"}, "[13]": {"system": "Mus musculus", "assay": "Neurotoxicity in CF1 albino mouse at 100 mg/kg, ip after 4 hrs by rotarod test", "format": "toxicity, organism-based", "details": "in vivo", "procedure,_shortened": "as §3"}, "[14]": {"system": "Mus musculus", "assay": "Neurotoxicity in CF1 albino mouse at 300 mg/kg, ip after 4 hrs by rotarod test", "format": "toxicity, organism-based", "details": "in vivo", "procedure,_shortened": "as §3"}, "[15]": {"system": "Mus musculus", "assay": "Neurotoxicity in CF1 albino mouse at 3 mg/kg, ip after 0.5 hrs by rotarod test", "format": "toxicity, organism-based", "details": "in vivo", "procedure,_shortened": "as §3"}, "[16]": {"system": "Mus musculus", "assay": "Anticonvulsant activity in CF1 albino mouse assessed as protection against maximal electroshock-induced seizure at 3 mg/kg, ip after 0.5 hrs", "format": "functional, organism-based", "procedure,_shortened": "as §5"}, "[17]": {"system": "Mus musculus", "assay": "Neurotoxicity in CF1 albino mouse at 30 mg/kg, ip after 4 hrs by rotarod test", "format": "toxicity, organism-based", "details": "in vivo", "procedure,_shortened": "as §3"}, "[18]": {"system": "Mus musculus", "assay": "Anticonvulsant activity in CF1 albino mouse assessed as protection against maximal electroshock-induced seizure at 100 mg/kg, ip after 4 hrs", "format": "functional, organism-based", "procedure,_shortened": "as §5"}, "[19]": {"molecular_target": "T1, Histamine H3 receptor", "assay": "Displacement of [3H]-Nalpha-methylhistamine from human recombinant histamine H3 receptor expressed in HEK293 cells after 90 mins", "format": "cell-based"}, "[20]": {"system": "Mus musculus", "assay": "Anticonvulsant activity in CF1 albino mouse assessed as protection against maximal electroshock-induced seizure at 30 mg/kg, ip after 4 hrs", "format": "functional, organism-based", "procedure,_shortened": "as §5"}, "[21]": {"system": "Mus musculus", "assay": "Anticonvulsant activity in CF1 albino mouse assessed as protection against maximal electroshock-induced seizure at 100 mg/kg, ip after 0.5 hrs", "format": "functional, organism-based", "procedure,_shortened": "as §5"}, "[22]": {"system": "Mus musculus", "assay": "Anticonvulsant activity in CF1 albino mouse assessed as protection against maximal electroshock-induced seizure at 10 mg/kg, ip after 0.5 hrs", "format": "functional, organism-based", "procedure,_shortened": "as §5"}, "[23]": {"system": "Mus musculus", "assay": "Neurotoxicity in CF1 albino mouse at 10 mg/kg, ip after 0.5 hrs by rotarod test", "format": "toxicity, organism-based", "details": "in vivo", "procedure,_shortened": "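Rotarod neurotoxicity in male CF-1 mice dosed ip as 0.5% methylcellulose suspension: mouse placed on 1 inch knurled rod rotating at 6 rpm; toxicity when the animal falls off three times within 1 min, with other signs noted. Scored as toxic/tested at 0.5 h and 4 h.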"}},
  "note": "Activity calls are given as the source filed them.",
  "data": [
    {"smiles": "Clc1ccc(OCCCCCCCN2CCCCC2)cc1.O=C(O)C(=O)O", "values": [
      {"measurement": "Activity", "setting": "[1]", "value": "Toxic"},
      {"measurement": "Drug metabolism", "setting": "[2]", "value": "metabolite_detected"},
      {"measurement": "Activity", "setting": "[3]", "value": "Toxic"},
      {"measurement": "Activity", "setting": "[4]", "value": "inactive"},
      {"measurement": "Activity", "setting": "[5]", "value": "Non-toxic"},
      {"measurement": "IC50", "setting": "[6]", "value": 15.5, "unit": "µM"},
      {"measurement": "Activity", "setting": "[7]", "value": 25, "unit": "%"},
      {"measurement": "Activity", "setting": "[8]", "value": "Active"},
      {"measurement": "IC50", "setting": "[9]", "value": 33.6, "unit": "µM"},
      {"measurement": "inhibition (INH)", "setting": "[10]", "value": "Not Active"},
      {"measurement": "EC50", "setting": "[11]", "value": 0.075, "unit": "µM"},
      {"measurement": "Activity", "setting": "[12]", "value": "inactive"},
      {"measurement": "Activity", "setting": "[13]", "value": "Non-toxic"},
      {"measurement": "Activity", "setting": "[14]", "value": "Non-toxic"},
      {"measurement": "Activity", "setting": "[15]", "value": "Non-toxic"},
      {"measurement": "Activity", "setting": "[16]", "value": "inactive"},
      {"measurement": "Activity", "setting": "[17]", "value": "Non-toxic"},
      {"measurement": "Activity", "setting": "[18]", "value": "Active"},
      {"measurement": "Ki", "setting": "[19]", "value": 0.128, "unit": "µM"},
      {"measurement": "Activity", "setting": "[20]", "value": "inactive"},
      {"measurement": "Activity", "setting": "[21]", "value": "Active"},
      {"measurement": "Activity", "setting": "[22]", "value": "inactive"},
      {"measurement": "Activity", "setting": "[23]", "value": "Non-toxic"}
    ]}
  ]
}
